The entries come from a sample that favours hits as a whole.
Lmaj promast – Leishmania major promastigote growth inhibition, primary screen. inhibition, % at 10 µM. Leishmania major promastigotes, resazurin fluorescence viability. 9% of 200,000 active; in the data active = inhibition above about 50%;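 also: promastigotes grown with compound for 44 hours at 28 °C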
Mdm2 ligase inh – MDM2-luciferase reporter signal enhancers, primary screen, MDM2 E3 ligase inhibitor project, cell-based, luminescence, 1536-well | AID 1230, 2008 | E3 ubiquitin-protein ligase Mdm2 (Homo sapiens), Q00987 | 0.11% of 210,000 active | cell-based MDM2 ubiquitination luciferase reporter, 2 h; 0 = plate control, 100 = twice control, blank-subtracted | signal enhancement, % at 5 µM;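 active = signal enhancement of 30% or more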;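 also: luminescence tracks abundance of the self-degrading MDM2-luciferase fusion protein; higher signal means inhibition of MDM2 E3 ligase activity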
Target sequence (Q00987 whole entry, looked up, the tested form may be a part): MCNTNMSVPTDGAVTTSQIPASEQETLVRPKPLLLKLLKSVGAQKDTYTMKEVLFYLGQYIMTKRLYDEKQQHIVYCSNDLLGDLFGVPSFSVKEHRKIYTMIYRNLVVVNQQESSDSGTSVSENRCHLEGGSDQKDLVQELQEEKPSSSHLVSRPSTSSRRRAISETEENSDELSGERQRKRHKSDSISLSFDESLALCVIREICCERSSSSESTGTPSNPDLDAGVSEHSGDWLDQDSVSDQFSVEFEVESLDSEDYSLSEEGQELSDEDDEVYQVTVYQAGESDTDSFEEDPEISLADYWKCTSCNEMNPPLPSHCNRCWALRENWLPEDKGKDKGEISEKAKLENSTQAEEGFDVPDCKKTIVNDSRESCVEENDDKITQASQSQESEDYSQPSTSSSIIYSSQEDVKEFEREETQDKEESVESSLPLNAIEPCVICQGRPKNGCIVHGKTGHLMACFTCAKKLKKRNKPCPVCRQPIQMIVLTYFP
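Test system: mammalian cells stably expressing self-ubiquitinating, self-degrading MDM2 E3–luciferase fusion; Amount: 2000 cells in each well; Medium: DMEM; Schedule: 4 h settle plus 2 h compound, 37 °C; Technique: SteadyLite luciferase luminescence after 15 min room-temperature reagent incubation; Benchmarks: plate control and blank wells.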
S1P4 antagonist – S1P4 receptor antagonists, primary screen, cell-based | 0.26% of 220,000 active | inhibition, % at 4.98 µM | AID 1510, 2009 | S1P4-expressing cells, antagonist mode, reporter read-out; in the data active = inhibition above about 29%;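 also: 0% = wells stimulated with agonist and 100% = vehicle wells without agonist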
S1P4 ag – S1P4 receptor agonists, primary screen, cell-based | Sphingosine 1-phosphate receptor 4 (Homo sapiens), O95977 | S1P4-expressing cell line, agonist reporter assay | activation, % at 4.98 µM | 0.35% of 220,000 active; in the data active = activation above about 11%;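 also: 0% = DMSO vehicle and 100% = reference agonist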
S1P3 antagonist – S1P3 receptor antagonists, primary screen, cell-based; 0.27% of 170,000 active; CHO S1P3 NFAT-BLA reporter, FRET fluorescence, antagonist mode; inhibition, % at 4.98 µM; AID 485, 2006; Sphingosine 1-phosphate receptor 3 (Homo sapiens), Q99500;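 active = inhibition above the plate cutoff, the mean inhibition of test wells on that plate plus 3 SD, cut at about 28% in these data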;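 also: cells challenged with S1P at its EC80 of 0.8 µM; blue over green emission ratio from cleaved BLA substrate after 4 h stimulation; 0% = S1P-stimulated wells and 100% = unstimulated DMSO-only wells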
An asterisk follows results filed as active; x = no result shown.

SMILES | Lmaj promast | Mdm2 ligase inh | S1P4 antagonist | S1P4 ag | S1P3 antagonist
O=[N+]([O-])c1ccccc1S(=O)(=O)n1nnc2ccccc21 | -3 | -16 | -12 | 2 | 6
O=C(CSc1nc(SCC(=O)NCc2ccccc2)n(-c2ccccc2)n1)NCc1ccccc1 | 94* | -19 | -5 | 4 | x
Cc1ccc(-c2nnc(SCC(=O)N/N=C/c3ccc(C)s3)n2-c2ccccc2)cc1 | 32 | -10 | -14 | 0 | -26
CCCC(=Nc1ccccc1OC)C1=C(O)CC(c2ccccc2)CC1=O (configuration not stated) | 99* | 2 | 3 | 0 | 7
O=C(CCc1nnc(CCC2CCCCC2)o1)NCCc1cccnc1 | -5 | 7 | -3 | 0 | 5
CC(C)(C)c1ccc2c(c1)C(=O)c1ccccc1C2=O | -6 | -40 | -13 | 1 | -9
CCN(CC)C(=O)CSc1nc2cc3c(cc2c(=O)n1Cc1ccc(OC)cc1)OCO3 | 9 | 0 | -17 | 1 | 10
CC(=O)c1cccc(NC(=O)C23CC4CC(C2)CC(n2cncn2)(C4)C3)c1 | -2 | 14 | 7 | -1 | -1
CN1C(=O)C2(c3ccccc31)N(C)CC(c1ccccc1)C21SC(=S)N(Cc2ccco2)C1=O (configuration not stated) | 99* | -3 | -12 | 0 | x
Cc1ccc(N2CCN(CC3CC=CCC3)CC2)cc1 (configuration not stated) | 97* | -5 | 1 | 0 | -30
Cc1ccc(N(CC(=O)NCc2ccc3c(c2)OCO3)S(=O)(=O)c2c(C)noc2C)cc1 | 59* | -6 | -30 | -3 | 5
CC1(C)CC(=O)c2c(nc(SCC(=O)Nc3nsc(-c4ccccc4)n3)c(C#N)c2-c2ccccc2)C1 | 69* | -16 | -13 | 2 | x
Cc1[nH]c2ccccc2c1C(=O)COC(=O)CCS(=O)(=O)c1ccccc1Cl | 60* | -4 | -29 | 0 | 5
CCN(CCCNC(=O)CC(C(=O)N1CCc2ccccc21)n1ccnc1)c1ccccc1 (configuration not stated) | 100* | -10 | 8 | 0 | -8
OC(CN1CCN(Cc2ccc3c(c2)OCO3)CC1)c1c[nH]c2ccccc12 (configuration not stated) | 91* | -21 | -2 | 0 | x
CCOc1ccccc1-c1nc(-c2cc3ccc(C)cc3[nH]c2=O)no1 | 69* | -8 | -10 | -5 | x
COc1ccc(C(C(=O)NC2CCCC2)N(C(=O)c2snc(-c3ccc(F)cc3)c2N)c2ccc(F)cc2)cc1 (configuration not stated) | 71* | 6 | -10 | 1 | x
Cc1[nH][nH]c(=O)c1C(c1ccc(-c2ccc(F)cc2)o1)c1c(C)[nH][nH]c1=O | 99* | -11 | -6 | 1 | -9
COC(=O)c1ccc(CNC(=O)CN(CCC(C)C)S(=O)(=O)c2ccc3c(c2)OCCO3)cc1 | 56* | 3 | 0 | 0 | 3
CCCc1nnc(NC(=O)CCC(=O)N2CCN(S(=O)(=O)c3ccc(C)cc3)CC2)s1 | x | -5 | -18 | 0 | -13
CCCCn1c(N)c(N(CCOC)C(=O)CCc2ccc(OC)cc2)c(=O)[nH]c1=O | -7 | -6 | -12 | -3 | -15
COc1ccc(C(=O)/C=C/c2ccccc2OC)c(OC(=O)c2ccc([N+](=O)[O-])cc2)c1 | 56* | x | -22 | 1 | x
CC(C)CC(c1nnnn1CCc1ccccc1)N1CCN(C(=O)c2ccco2)CC1 (configuration not stated) | 32 | -8 | -2 | 0 | -5
COc1ccc(-c2nc3c(c(=O)[nH]c(=O)n3Cc3ccccc3)n2C)cc1 | -1 | 6 | -7 | 1 | x
COc1ccc(C2N(c3ccc(Cl)cc3)N=C(C(C)=O)N(C)N2C(C)=O)cc1 (configuration not stated) | 58* | -4 | 5 | 0 | 16
CCc1nnc(NC(=O)C(CC)CC)s1 | x | x | 2 | 0 | 0
COc1cnc(-c2ccccn2)nc1Sc1ccc(C)cc1 | 100* | 0 | -4 | 0 | -4
COc1ccc(S(=O)(=O)N2CCC(N3CCCCC3)CC2)cc1 | 92* | 1 | -13 | 2 | x
CCCCN(CCCC)CC(O)CN(c1cc([N+](=O)[O-])ccc1OC)S(=O)(=O)c1ccccc1 (configuration not stated) | 71* | -7 | 11 | 1 | -11

Screening results from PubChem.
